Keap1 Nrf2 FP: disrupts human Keap1 binding to Nrf2 peptide; 0.15% of 340,000 active; Keap1 Kelch-Nrf2 peptide fluorescence polarization, 1536-well; inhibition, % at 9.4 µM; AID 504523; Q14145; in the data active = inhibition above about 12%;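 also: human Keap1 Kelch domain with fluorescein labeled Nrf2 9mer peptide probe; 0% = neutral control wells and 100% = peptide positive control; higher means more block of Keap1 binding to Nrf2 peptide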
Target sequence (Q14145 whole entry, looked up, the tested form may be a part): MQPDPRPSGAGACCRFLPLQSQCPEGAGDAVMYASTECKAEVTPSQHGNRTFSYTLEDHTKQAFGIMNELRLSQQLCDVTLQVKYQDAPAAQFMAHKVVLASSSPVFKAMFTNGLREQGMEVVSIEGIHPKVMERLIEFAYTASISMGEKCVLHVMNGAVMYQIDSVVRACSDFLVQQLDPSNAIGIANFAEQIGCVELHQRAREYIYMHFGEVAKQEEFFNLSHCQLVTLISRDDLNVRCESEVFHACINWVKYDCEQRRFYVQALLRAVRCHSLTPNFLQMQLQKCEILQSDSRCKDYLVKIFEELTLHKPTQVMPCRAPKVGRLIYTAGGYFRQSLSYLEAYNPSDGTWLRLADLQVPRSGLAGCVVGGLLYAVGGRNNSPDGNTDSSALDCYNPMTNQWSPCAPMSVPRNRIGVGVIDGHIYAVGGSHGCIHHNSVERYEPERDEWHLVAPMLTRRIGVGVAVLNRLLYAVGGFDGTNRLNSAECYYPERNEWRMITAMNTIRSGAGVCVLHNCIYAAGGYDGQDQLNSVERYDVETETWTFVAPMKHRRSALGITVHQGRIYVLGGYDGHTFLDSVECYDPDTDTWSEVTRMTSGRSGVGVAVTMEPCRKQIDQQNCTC
Cardiac RTF inh: cardiac RTF calcium desensitization | inhibition, % at 7.15 µM | 0.12% of 340,000 active | IANBD-labeled cardiac RTF, Ca2+ fluorescence | P19429+P45379;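 active = inhibition above the mean inhibition of all tested compounds plus 3 SD, cut at about 17% in these data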;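 also: assay run at fixed EC70 calcium of 1.6 mM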
RTF Ca sens act: increases calcium sensitivity of human cardiac regulated thin filaments; P19429+P45379; IANBD-labeled TnC RTF fluorescence at EC20 calcium; 0% EC20 calcium, 100% full calcium; activation, % at 7.2 µM; 0.24% of 340,000 active; AID 493008;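 active = activation above the mean over all tested compounds plus 3 SD, cut at about 30% in these data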;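 also: rise in fluorescence read as greater calcium sensitivity of cardiac thin filaments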
LANA DNA inh: KSHV C-LANA DNA binding inhibition. 0.078% of 340,000 active. MBP-C-LANA/FAM-LBS DNA binding, fluorescence polarization. AID 504423. inhibition, % at 9 µM;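 active = highest replicate inhibition at or above 60% at 9 µM, even if other replicates fall short; inactive = all replicates below 60% inhibition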;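 also: 0% = neutral control wells and 100% = 4 µM acridine orange control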
DDE Tn6 FP inh: DD(E)-Tn6 binding inhibition, primary FP screen; P02675; Fibrin DD(E) TRITC-Tn6 fluorescence polarization displacement; inhibition, % at 8.3 µM; 0.21% of 370,000 active; AID 720509;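 active = inhibition above a per-campaign cutoff: mean of compounds within control limits plus 3 SD, cut at about 15% in these data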;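 also: 0% = median of all compound wells on the plate and 100% = blocking peptide control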
Tn7 DDE FP: disrupts Tn7 cyclic peptide binding to fibrin D-Dimer-E complex | P02675 | FP displacement of FITC-Tn7 peptide from fibrin DD(E); 0% = median of compound wells per plate | inhibition, % at 8.3 µM | 0.13% of 370,000 active;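 active = inhibition above the mean of compounds falling within the control limits plus 3 SD of them, cut at about 14% in these data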;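 also: 0% = plate median of compound wells and 100% = 10 µM Aha-Tn7 peptide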
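assay system = human clot-derived fibrin DD(E) complex | quantity = Fibrin-DD(E) at 2 µM final | timing = 10 min preincubation, 3 h with tracer, room temperature | signal = fluorescence polarization | measure = percent inhibition | benchmarks = high control wells with 10 µM unlabelled Aha-Tn7 peptide (full inhibition) | replicates = singlicate testing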
RTF Ca inh conf: confirmation of inhibitors of cardiac thin filament calcium sensitivity | shares compounds with Cardiac RTF inh | inhibition, % at 7.15 µM | reconstituted cardiac thin filaments, calcium sensitivity fluorescence | 8% of 360 active; in the data active = inhibition above about 18%
Numbers without * were called inactive; x = no result shown. This is a sample that favours compounds with a hit; in the whole collection about 0.73% have one here.

SMILES | Keap1 Nrf2 FP | Cardiac RTF inh | RTF Ca sens act | LANA DNA inh | DDE Tn6 FP inh | Tn7 DDE FP | RTF Ca inh conf
CCOC(=O)C1CCCN(C(=O)c2ccc3c(c2)C(C)(C)CCC3(C)C)CC1 (centres undefined) | x | x | x | x | 2 | 2 | x
CC1CCCN(C(=O)COC(=O)CSc2ccc(C(N)=O)cc2[N+](=O)[O-])C1 (centres undefined) | 1 | -10 | -6 | -1 | -1 | 2 | x
COc1ccc(CN=Cc2[nH]c3ccc(Br)c(Cl)c3c2O)cc1 | -4 | -18 | 10 | -2 | -1 | 1 | x
O=C1N[C@@H](Cc2cnc[nH]2)C(=O)N2CCC[C@@H]12 | -2 | 17* | 3 | 1 | 1 | 2 | -2
O=C(Nc1nnc(C2CC2)o1)c1ccc(S(=O)(=O)N2CCCCC2)cc1 | -2 | 9 | 5 | 0 | 3 | -7 | x
COc1ccc(OC)c(C=C2CCc3ccccc3C2=O)c1 | x | x | x | x | 5 | 3 | x
C#CCCCN([C@H](C(=O)OC)C(C)C)S(=O)(=O)c1ccccc1Br | x | x | x | x | -4 | -8 | x
Cc1ccc(-n2c(SCC(=O)O)nc3sc4c(c3c2=O)CCCC4)cc1 | -3 | 17* | -1 | -2 | 2 | -1 | -4
CC(=O)C1=C(C)N(Cc2ccc(Br)cc2)C(=S)NC1c1cccc(F)c1 (centres undefined) | x | x | x | x | 3 | 5 | x
Cc1ccccc1OCC(=O)OCC(=O)NCc1ccccc1 | 0 | 7 | -4 | 0 | 6 | -4 | x
CC1(C)CC(NCCN2CCN(C3=CC(=C(C#N)C#N)CC(C)(C)C3)CC2)=CC(=C(C#N)C#N)C1 | -5 | -8 | 9 | 3 | 5 | 0 | x
CCOC(=O)C1=C(C(=O)OCC)C2N(Cc3ccccc3)c3ccccc3[C@@]23C[C@@H](C(=O)OC)N(S(=O)(=O)c2ccc(C(F)(F)F)cc2)C3=N1 (some centres undefined) | x | x | x | x | 3 | -2 | x
COc1ccc(CN(C)CC(=O)Nc2ccc(SC(F)F)cc2)cc1OC | 2 | 20* | 5 | -1 | 13 | 3 | 3
Cc1ccc(-c2cc(C(=O)N/N=C/c3ccco3)[nH]n2)cc1 | -5 | 17* | 4 | -2 | -3 | -3 | -6
Cc1ccc(N2C(=O)c3cccc4c(C(=O)O)ccc(c34)C2=O)cc1 | x | x | x | x | -3 | 3 | x
COc1ccc(CN(C)C(=O)COC(=O)c2c(-c3ccccc3Cl)noc2C)cc1 | -4 | 18* | -2 | 1 | -8 | -11 | -8
c1ccc(-c2cnnc(N3CCOCC3)n2)cc1 | -3 | -8 | 0 | 3 | 0 | 0 | x
C=CCn1c(-c2ccccc2)n[nH]c1=S | -5 | -7 | -1 | -1 | 1 | 0 | x
CCOc1ccc(C2C(C(=O)c3cccs3)=C(O)C(=O)N2Cc2cccnc2)cc1 (centres undefined) | -2 | 19* | 6 | 1 | 6 | -2 | 1
COCCn1c(N)c(N(Cc2ccccc2)C(=O)COc2ccccc2F)c(=O)[nH]c1=O | -5 | 19* | -6 | 3 | -7 | -2 | -5
CCn1ncc(/C=C2/SC(=S)NC2=O)c1C | -1 | 19* | 0 | -1 | -5 | 6 | -5
O=C(O[C@@H]1OC2COC(=O)c3cc(O)c(O)c(O)c3-c3c(cc(O)c(O)c3O)C(=O)O[C@@H]([C@H]1O)[C@@H]2O)c1cc(O)c(O)c(O)c1 | x | 130* | -60 | 121* | x | x | 167*
O=C(NCc1ccccc1)C(C1CC1)n1c(=O)c(-c2cc3ccccc3[nH]2)nc2ccccc21 (centres undefined) | x | x | x | x | -5 | 1 | x
COc1cccc(C(=O)Nc2cccc(C(=O)N3CCOCC3)c2)c1 | -1 | 21* | -7 | 0 | -1 | -4 | -2
O=C1N/C(=C/c2ccc(N3CCCC3)cc2)C(=O)N1c1ccccc1 | -4 | -8 | 6 | -1 | -1 | -4 | x
Cc1ccc(C(=O)NC(Cc2cccc(F)c2)C(=O)O)cc1 (centres undefined) | 1 | -5 | -2 | 0 | 5 | -7 | x

Screening data deposited in PubChem by several laboratories.
